The text below walks through data of publication PMC3891043 (Canadian journal of chemistry, 2011).

Data set [1] is described as follows: Photolysis quantum yields. Type of data set: physicochemical. Particulars: for Φdis, disappearance quantum yield (pHP diethyl phosphates) / Φdis, disappearance quantum yield (pHP acetates): λ = 300 nm; for Photochemical reactivity: photolysis in unbuffered H2O; for Φdis, disappearance quantum yield (pHP acetates): 20% aq CH3CN or DMSO. A digest of the protocol:
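Caged compound (1–9 mmol/L) plus internal standard (caffeine or 4-acetamidophenol) in water, buffer or solvent, in a quartz tube. Irradiated in a Rayonet carousel (two 15 W, 3000 Å Hg lamps), with ferrioxalate actinometry. Aliquots taken every 30 s up to 5 min, diluted and run on C18 LC-MS (water/methanol gradient with ammonium formate/formic acid), three injections each. Quantitation used calibration curves; Φ = concentration change / photons absorbed. 1H NMR in D2O confirmed products.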

Data set [2] can be described thus: Laser flash photolysis / femtosecond pump-probe spectroscopy. Format: physicochemical. A digest of the protocol:
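Pump: 266 nm pulses (frequency-doubled 532 nm NOPA output from a 775 nm Ti/Sa laser), 1 μJ, <150 fs. Probe: supercontinuum from a CaF2 plate, 270–690 nm. Sample flowed through a 0.4 mm cell with a 0.2 mm spot. Probe and reference were read on photodiode arrays; cross-correlation <100 fs. Data to 50 ps were chirp-corrected, and 3–6 scans of 400 shots/point were averaged.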

For data set [3] the following is noted: cited from earlier work.
The conditions of data set [4]: λ = 300 nm, reported earlier, for comparison, cited from earlier work.
The nature of data set [5]: Stability to aqueous hydrolysis. Format: physicochemical. Particulars: compared with other pHP phosphates.
Where [6] appears, read: 300 nm, pH 7.3, HEPES (0.01 mol/L) and LiClO4 (0.1 mol/L).
Setting [7] is: 300 nm, pH 8.2, HEPES (0.01 mol/L) and LiClO4 (0.1 mol/L).
Setting [8] is: unbuffered 18 MΩ Ultrapure H2O, conversion <2%.
Where [9] appears, read: unbuffered H2O, singlet λmax ~ 315 nm.
Setting [10] is: 300 nm, pH 5.0, ammonium acetate (0.01 mol/L), buffered CH3CN–H2O.
The mark [11] stands for this setting: unbuffered H2O with acetonitrile (5%) added to dissolve the ester.

Marks after values point to notes of the source that are not given here.

For `CCOP(=O)(OCC)OCC(=O)c1cc(OC)c(O)c(OC)c1` [Compound 29, Diethyl (2-(4-hydroxy-3,5-dimethoxyphenyl)-2-oxoethyl) phosphate], in data set [1] (50% aq CH3CN), the “Φdis, disappearance quantum yield (pHP diethyl phosphates)” value (“Φdis … (pHP diethyl phosphates)” for short) is on record as 0.44 ^d. In data set [1] (λ = 350 nm, 50% aq CH3CN), the “Φdis, disappearance quantum yield” value is listed as “d Φdis = 0.13 at λ = 350 nm”.

In the case of `Cc1cc(C(=O)COC(=O)CCCN)ccc1O.O=C(O)C(F)(F)F` [Compound 6, 4-(2-(4-Hydroxy-3-methylphenyl)-2-oxoethoxy)-4-oxobutan-1-aminium-2,2,2-trifluoroacetate], in data set [1] (setting [6]), the “Φapp, quantum yield for the appearance of GABA” value (from here on “Φapp, quantum yield … of GABA”) was determined as 0.16; the “Φapp, quantum yield for the appearance of rearranged acid” value (“Φapp … of rearranged acid” below) was found to be 0.13; the “Φdis, quantum yield for the disappearance of pHP GABA” value (shortened to “Φdis, quantum yield”) stood at 0.15. In data set [1] (setting [7]), the “Φapp, quantum yield … of GABA” value is reported as 0.08; the “Φapp … of rearranged acid” value came out at 0.06; the “Φdis, quantum yield” value stood at 0.08. Further, in data set [1] (setting [8]), the “Φapp, quantum yield … of GABA” value amounted to 0.14; the “Φapp … of rearranged acid” value worked out at 0.13; the “Φdis, quantum yield” value is listed as 0.15.

Regarding `NCCCC(=O)OCC(=O)c1ccc(O)c([N+](=O)[O-])c1.O=C(O)C(F)(F)F` [Compound 12, 4-(2-(4-Hydroxy-3-nitrophenyl)-2-oxoethoxy)-4-oxobutan-1-aminium-2,2,2-trifluoroacetate], the Photochemical reactivity entry in data set [1] was “Note: NA, not available. All runs were low conversions to products (<2%). Standard deviations are <±0.02. 3-NO2 (12), 3-OH (4), and 2-OH (5) did not react under these conditions and are omitted. Unbuffered 18 MΩ Ultrapure H2O was used”.

With `COC(=O)c1cc(C(=O)COC(=O)CCCN)ccc1O.O=C(O)C(F)(F)F` [Compound 10, 4-(2-(4-Hydroxy-3-(methoxycarbonyl)phenyl)-2-oxoethoxy)-4-oxobutan-1-aminium-2,2,2-trifluoroacetate], the “k2, rate constant for triplet decay” value in data set [2] (unbuffered H2O) is 1.3 109 s^−1. In addition, in data set [2] (setting [9]), the “k1, rate constant for triplet rise” value is given as 3.2 1011 s^−1.

For the compound `CC(=O)c1ccc(O)cc1` [Compound 1d, p-hydroxyacetophenone, reference compound], the “Reduction of pKa of the excited triplet state relative to ground-state pKa” value in data set [3] was “about 4.3 pKa units”.

For `NCCCC(=O)OCC(=O)c1ccc(O)cc1O.O=C(O)C(F)(F)F` [Compound 5, 4-(2-(2,4-Dihydroxyphenyl)-2-oxoethoxy)-4-oxobutan-1-aminium-2,2,2-trifluoroacetate], the Photochemical reactivity result in data set [1] is “Note: NA, not available. All runs were low conversions to products (<2%). Standard deviations are <±0.02. 3-NO2 (12), 3-OH (4), and 2-OH (5) did not react under these conditions and are omitted. Unbuffered 18 MΩ Ultrapure H2O was used”.

Regarding `NCCCC(=O)OCC(=O)c1ccc(O)cc1.O=C(O)C(F)(F)F` [Compound 1, 4-(2-(4-Hydroxyphenyl)-2-oxoethoxy)-4-oxobutan-1-aminium-2,2,2-trifluoroacetate], the “Φapp, quantum yield … of GABA” value in data set [1] (setting [10]) is recorded as 0.20; in data set [1] (setting [6]), 0.20; in data set [1] (setting [7]) it was 0.09; in data set [1] (setting [8]), 0.19. Besides, the “Φapp … of rearranged acid” value in data set [1] (setting [10]) is 0.18; in data set [1] (setting [6]) it was 0.20; in data set [1] (setting [7]), 0.06; in data set [1] (setting [8]) it was 0.16. Also, the “Φdis, quantum yield” value was 0.21 in data set [1] (setting [10]), 0.21 in data set [1] (setting [6]), 0.09 in data set [1] (setting [7]) and 0.20 in data set [1] (setting [8]). For the same compound, in data set [2] (unbuffered H2O), the “k2, rate constant for triplet decay” value was 3.0 ^c 109 s^−1. For the same compound, in data set [2] (setting [9]), the “k1, rate constant for triplet rise” value is on record as 4.4 1011 s^−1.

Regarding `NCCCC(=O)OCC(=O)c1ccc(O)c(C(N)=O)c1.O=C(O)C(F)(F)F` [Compound 11, 4-(2-(3-Carbamoyl-4-hydroxyphenyl)-2-oxoethoxy)-4-oxobutan-1-aminium-2,2,2-trifluoroacetate], the “k2, rate constant for triplet decay” value in data set [2] (unbuffered H2O) is 2.2 109 s^−1.

As for `Cc1cc(C(=O)COC(=O)CCCN)cc(C)c1O.O=C(O)C(F)(F)F` [Compound 8, 4-(2-(4-Hydroxy-3,5-dimethylphenyl)-2-oxoethoxy)-4-oxobutan-1-aminium-2,2,2-trifluoroacetate], the “Φapp, quantum yield … of GABA” value in data set [1] (setting [6]) came out at 0.17; in data set [1] (setting [7]), 0.11; in data set [1] (setting [8]) it was 0.14. Moreover, the “Φapp … of rearranged acid” value in data set [1] (setting [6]) was found to be 0.15; in data set [1] (setting [7]) it was 0.09; in data set [1] (setting [8]), 0.13. Besides, the “Φdis, quantum yield” value was 0.17 in data set [1] (setting [6]), 0.11 in data set [1] (setting [7]) and 0.15 in data set [1] (setting [8]).

Consider `CC(=O)OCC(=O)c1ccc(O)c(C#N)c1` [Compound 26, 2-(3-Cyano-4-hydroxyphenyl)-2-oxoethyl acetate], for which the “Φdis, disappearance quantum yield (pHP acetates)” value in data set [1] is recorded as 0.08.

`COc1cc(C(=O)COC(=O)CCCN)ccc1O.O=C(O)C(F)(F)F` [Compound 2, 4-(2-(4-Hydroxy-3-methoxyphenyl)-2-oxoethoxy)-4-oxobutan-1-amonium-2,2,2-trifluoroacetate]: in data set [1] (setting [8]), the “Φapp, quantum yield … of GABA” value is on record as 0.06. In addition, the “k2, rate constant for triplet decay” value in data set [2] (unbuffered H2O) was 1.3 109 s^−1. Moreover, in data set [2] (setting [9]), the “k1, rate constant for triplet rise” value is recorded as 2.2 1011 s^−1.

On to `CCOP(=O)(OCC)OCC(=O)c1ccc(O)c(OC)c1` [Compound 28, Diethyl (2-(4-hydroxy-3-methoxyphenyl)-2-oxoethyl) phosphate], for which, in data set [1] (50% aq CH3CN), the “Φdis … (pHP diethyl phosphates)” value worked out at 0.39.

With `COc1cc(C(=O)COC(=O)CCCN)cc(OC)c1O.O=C(O)C(F)(F)F` [Compound 3, 4-(2-(4-Hydroxy-3,5-dimethoxyphenyl)-2-oxoethoxy)-4-oxobutan-1-amonium-2,2,2-trifluoroacetate], in data set [1] (setting [8]), the “Φapp, quantum yield … of GABA” value worked out at 0.03 and the “Φdis, quantum yield” value came out at 0.03. Moreover, in data set [2] (setting [11]), the “k1, rate constant for triplet rise” value is recorded as 2.7 1011 s^−1 and the “k2, rate constant for triplet decay” value is listed as 2.8 ^d 109 s^−1.

For the compound p-hydroxyphenacyl [pHP], the “Triplet energy of the conjugate base” value in data set [3] (conjugate base of pHP) was 61.2 kcal/mol. In data set [3] (un-ionized pHP), the Triplet energy is recorded as 71.6 kcal/mol.

With `CC(=O)OCC(=O)c1ccc(O)cc1C#N` [Compound 25, 2-(2-Cyano-4-hydroxyphenyl)-2-oxoethyl acetate], the “Φdis, disappearance quantum yield (pHP acetates)” value in data set [1] was found to be 0.17.

Regarding `CCOP(=O)(OCC)OCC(=O)c1ccc(O)cc1` [Compound 27, Diethyl (2-(4-hydroxyphenyl)-2-oxoethyl) phosphate], the “Φdis, disappearance quantum yield (parent pHP diethyl phosphate)” value in data set [4] (50% aq CH3CN) is on record as 0.40.

As for `CCOP(=O)(OCC)OCC(=O)c1ccc(O)cc1OC` [Compound 30, Diethyl (2-(4-hydroxy-2-methoxyphenyl)-2-oxoethyl) phosphate], the “Φdis … (pHP diethyl phosphates)” value in data set [1] (50% aq CH3CN) stood at 0.59. For the same compound, the “Stability to aqueous hydrolysis (qualitative)” value in data set [5] is listed as “less stable to aqueous hydrolysis”.

For the compound `CC(=O)OCC(=O)c1ccc(O)cc1` [Compound 24, 2-(4-Hydroxyphenyl)-2-oxoethyl acetate], in data set [4] (20% aq CH3CN or DMSO), the “Φdis, disappearance quantum yield (parent pHP acetate)” value is 0.30.

Regarding `CCOP(=O)(OCC)OCC(=O)c1ccc(O)c(C(C)=O)c1` [Compound 32, 2-(3-Acetyl-4-hydroxyphenyl)-2-oxoethyl diethyl phosphate], the “Φdis … (pHP diethyl phosphates)” value in data set [1] (50% aq CH3CN) is 0.03.

As for `NCCCC(=O)OCC(=O)c1ccc(O)c(O)c1.O=C(O)C(F)(F)F` [Compound 4, 4-(2-(3,4-Dihydroxyphenyl)-2-oxoethoxy)-4-oxobutan-1-aminium-2,2,2-trifluoroacetate], the Photochemical reactivity result in data set [1] was “Note: NA, not available. All runs were low conversions to products (<2%). Standard deviations are <±0.02. 3-NO2 (12), 3-OH (4), and 2-OH (5) did not react under these conditions and are omitted. Unbuffered 18 MΩ Ultrapure H2O was used”.

With `NCCCC(=O)OCC(=O)c1ccc(O)c(C(=O)O)c1.O=C(O)C(F)(F)F` [Compound 9, 4-(2-(3-Carboxy-4-hydroxyphenyl)-2-oxoethoxy)-4-oxobutan-1-aminium-2,2,2-trifluoroacetate], the “k2, rate constant for triplet decay” value in data set [2] (unbuffered H2O) is reported as 1.0 109 s^−1. In data set [2] (setting [9]), the “k1, rate constant for triplet rise” value is 2.1 1011 s^−1.

Turning to `CCOP(=O)(OCC)OCC(=O)c1c(OC)cc(O)cc1OC` [Compound 31, Diethyl (2-(4-hydroxy-2,6-dimethoxyphenyl)-2-oxoethyl) phosphate], in data set [1] (50% aq CH3CN), the “Φdis … (pHP diethyl phosphates)” value is on record as 0.69. In addition, the “Stability to aqueous hydrolysis (qualitative)” value in data set [5] is “less stable to aqueous hydrolysis”.
